Laboratory results reported in ChEMBL document CHEMBL2021925, “In vitro antimycoplasmal activity of Citrus bergamia essential oil and its major components” (2012).

Tests used:
[1] = tested on: Metamycoplasma hominis; test: Antimycoplasmal activity against Mycoplasma hominis PG21 after 24 to 48 hrs by broth microdilution method; assay type: functional
Summary of the method: (§1)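 Strains were grown in SP-4 broth and stored frozen at -80 C until testing. Broth microdilution with agent concentrations expressed as % v/v. MIC was the lowest concentration preventing the broth colour change when the growth-control tube changed: pH falling from 7.5 to 7.0 for M. fermentans, rising from 6.0 to 6.5 for M. hominis. Incubation was 24–48 h. Each strain was tested six times, plus six more times on different days. Growth and sterility controls were included.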

[2] = tested on: Mycoplasma fermentans; test: Antimycoplasmal activity against Mycoplasma fermentans Pg18 after 24 to 48 hrs by broth microdilution method; assay type: functional, Mycoplasmopsis fermentans; summary of the method: as §1
[3] = tested on: Mycoplasmoides pneumoniae; test: Antimycoplasmal activity against Mycoplasma pneumoniae M129 after 3 to 5 days by broth microdilution method

SMILES	MIC50 [1] [%v/v]	MIC90 [1] [%v/v]	MIC90 [2] [%v/v]	MIC90 [3] [%v/v]
C=CC(C)(CCC=C(C)C)OC(C)=O (configuration not stated) [LINALYL ACETATE]	0.015	0.015	0.12	0.015
C=CC(C)(O)CCC=C(C)C (configuration not stated) [LINALOOL]	1	1	0.06	0.015
C=C(C)[C@H]1CC=C(C)CC1 [D-LIMONENE]	4	8	1	0.03
